The target in one series is Mu-type opioid receptor (Homo sapiens, UniProt P35372). In words: Inhibition of mu-type opioid receptor (unknown origin). The method in brief: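 Radioligand panel screening was run through the NIMH Psychoactive Drug Screening Program with compounds at 5 µM.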
Another series deals with MDCK. In words: Apparent permeability across basolateral to apical side in dog MDCK cells expressing MDR1 at 5 uM after 120 mins by LC-MS/MS analysis. In kind it is ADME, cell-based, Canis lupus familiaris. To be noted: 2 h. The method in brief:
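MDR1-MDCK monolayers grown to confluence on collagen-coated polycarbonate membranes. Assay buffer was HBSS with 10 mM HEPES and 15 mM glucose, pH 7.4, and the receiver side also held 1% BSA. Monolayers were dosed apically (A-to-B) or basolaterally (B-to-A) at 5 μM, 37 °C, 5% CO2. Donor and receiver were sampled at 120 min, in duplicate, by LC-MS/MS (ESI). Papp and percent recovery were calculated from receiver/donor concentrations.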

For the next series, the system named is Liver microsomes. In words: Metabolic stability in human liver microsomes assessed as compound remaining at 1 uM after 20 mins by LC-MS/MS analysis. In kind it is ADME, Microsome. The method in brief: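 Human liver microsomes 0.5 mg/mL in 100 mM potassium phosphate pH 7.4 with 5 mM MgCl2 and 1 μM test compound. Preincubated 3 min at 37 °C, then started with 1 mM NADPH, with a testosterone control in parallel. Sampled at 0, 10, 20, 30 and 60 min and quenched in cold acetonitrile/water with formic acid and internal standard. Percent remaining by LC-MS/MS (MRM) versus time 0. t1/2 = 0.693/k from the ln-remaining slope; CLint = k/protein concentration.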
For orientation: Liver microsomes are vesicles of endoplasmic reticulum, rich in cytochrome P450 enzymes.

Sequence of Mu-type opioid receptor (P35372 whole entry): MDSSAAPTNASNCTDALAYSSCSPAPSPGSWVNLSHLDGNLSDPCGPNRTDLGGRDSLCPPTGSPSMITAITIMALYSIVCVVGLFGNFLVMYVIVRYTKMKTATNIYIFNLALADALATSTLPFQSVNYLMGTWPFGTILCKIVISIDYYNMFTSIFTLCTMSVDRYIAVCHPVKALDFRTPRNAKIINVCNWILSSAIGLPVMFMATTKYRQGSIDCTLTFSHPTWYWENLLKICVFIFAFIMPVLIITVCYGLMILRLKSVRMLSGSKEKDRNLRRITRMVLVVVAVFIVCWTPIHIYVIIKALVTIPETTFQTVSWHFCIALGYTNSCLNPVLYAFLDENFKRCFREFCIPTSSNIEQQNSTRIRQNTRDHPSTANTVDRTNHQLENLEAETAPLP

Regarding `O=C(O)/C=C/C(=O)N1N=C(c2c(-c3ccc(Br)cc3)c3ccccc3[nH]c2=O)CC1c1ccc(Cl)cc1` (racemic), at Mu-type opioid receptor, the Ki – broadly, the equilibrium dissociation constant of an inhibitor or competing ligand from its target – was over 10 µM.

Consider `O=C(O)CCC(=O)N1N=C(c2c(-c3ccc(Cl)cc3)c3ccccc3[nH]c2=O)CC1c1ccc(Cl)cc1` (racemic), for which the Papp – broadly, a coefficient for how fast a substance crosses the barrier – in the series with MDCK came to 256 nm/s. The Stability in the series on Liver microsomes is given as 100%.

These data come from ChEMBL document CHEMBL2424574, “Structure-activity relationships and pharmacophore model of a noncompetitive pyrazoline containing class of GluN2C/GluN2D selective antagonists” (J Med Chem, 2013).
